Laboratory results: ChEMBL document CHEMBL1121468, “Synthesis and blood pressure lowering activity of 3-(substituted-amino)-1,2,4-benzothiadiazine 1-oxide derivatives” (1980)
Activity calls are given as the source filed them. No cut-off for these calls is given here.

Assays:
Rattus norvegicus [1] = experiment: Percentage blood pressure lowering in spontaneously hypertensive rats within 3 hr of intraperitoneal administration at 2 mg/kg; format: functional
How it was run: (§1)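 Male Wistar/Kyoto SHR, about 6 months old, 300–400 g, housed four per cage with chow and water ad libitum. Drug given ip as a suspension in saline with 2% Emulphor EL-620. Systolic pressure was measured indirectly, mostly with photoelectric sensors at 25 °C, and earlier by a modified Friedman–Freed method with 30–45 s warming at 32 °C. Reported value: maximum % lowering within 3 h, mean ± SE.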

Oryctolagus cuniculus [2] = experiment: Minimum effective dose level to give significant blood pressure lowering effect in normotensive rabbits after administering intravenously; format: functional; details: iv; for minimal effective dose: read-out: MED
How it was run: (§2)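 Conscious rabbits held in a stock. After 30 min, a 30-min control recording was taken, then drug was given into an ear vein and recording continued for 120 min. Mean arterial pressure (electrically damped) and heart rate were averaged at 10-min intervals over 120 min. The dose was adjusted to the minimum giving p < 0.05 lowering; in practice a ≥10 mmHg mean fall was significant. Vehicle: saline with 2% Emulphor EL-620.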

Rattus norvegicus [3] = experiment: Percentage blood pressure lowering in spontaneously hypertensive rats within 3 hr of intraperitoneal administration at 50 mg/kg; format: functional; how it was run: as §1
Rattus norvegicus [4] = experiment: Percentage blood pressure lowering in spontaneously hypertensive rats within 3 hr of intraperitoneal administration at 50 mg/kg; Not statistically significant; format: functional; how it was run: as §1
Rattus norvegicus [5] = experiment: Percentage blood pressure lowering in spontaneously hypertensive rats within 3 hr of intraperitoneal administration at 20 mg/kg; Not statistically significant; format: functional; how it was run: as §1
Rattus norvegicus [6] = experiment: Percentage blood pressure lowering in spontaneously hypertensive rats within 3 hr of intraperitoneal administration at 25 mg/kg; format: functional; how it was run: as §1
Rattus norvegicus [7] = experiment: Percentage blood pressure lowering in spontaneously hypertensive rats within 3 hr of intraperitoneal administration at 10 mg/kg; format: functional; how it was run: as §1
Oryctolagus cuniculus [8] = experiment: Minimum effective dose level to give significant blood pressure lowering effect in normotensive rabbits after administering intravenously; NA denotes not active at 2.5 mg/kg; format: functional, organism-based; design: dose 2.5 mg/kg; how it was run: as §2
Rattus norvegicus [9] = experiment: Percentage blood pressure lowering in spontaneously hypertensive rats within 3 hr of intraperitoneal administration at 0.5 mg/kg; format: functional; how it was run: as §1
Rattus norvegicus [10] = experiment: Percentage blood pressure lowering in spontaneously hypertensive rats within 3 hr of intraperitoneal administration at 1.0 mg/kg; format: functional; how it was run: as §1
Oryctolagus cuniculus [11] = experiment: Mean blood pressure lowering in normotensive rabbits over 2 hr of intravenous administration at 0.125 mg/kg
Oryctolagus cuniculus [12] = experiment: Mean blood pressure lowering in normotensive rabbits over 2 h of intravenous administration at 0.008 mg/kg
Rattus norvegicus [13] = experiment: Percentage blood pressure lowering in spontaneously hypertensive rats within 3 hr of intraperitoneal administration at 20 mg/kg; format: functional; how it was run: as §1
Rattus norvegicus [14] = experiment: Percentage blood pressure lowering in spontaneously hypertensive rats within 3 hr of intraperitoneal administration at 5 mg/kg; format: functional; how it was run: as §1

Compound	minimal effective dose (Oryctolagus cuniculus [2]) [mg/kg]	BP decrease (Rattus norvegicus [3]) [%]	other results
COc1cc2c(cc1OC)S(C)(=O)=NC(N1CCC(C(=O)c3ccccc3)CC1)=N2.Cl (configuration not stated)	–	–	BP decrease (Rattus norvegicus [1]): 25.8%
CCOc1cc2c(cc1OCC)S(C)(=O)=NC(N1CCN(C(=O)c3ccco3)CC1)=N2.Cl (configuration not stated)	2.5	16.4	–
COc1cc2c(cc1OC)S(C)(=O)=NC(Nc1ccccc1)=N2.Cl (configuration not stated)	1	19.9	–
COc1cc2c(c(OC)c1OC)S(C)(=O)=NC(N1CCN(C(=O)c3ccco3)CC1)=N2.Cl (configuration not stated)	0.04	20.6	–
COc1cc2c(cc1OC)S(=O)(C(C)C)=NC(N1CCN(C(=O)c3ccco3)CC1)=N2.Cl (configuration not stated)	–	34.3	–
CCS1(=O)=NC(N2CCN(C(=O)c3ccco3)CC2)=Nc2cc(OC)c(OC)cc21.Cl (configuration not stated)	2.5	18.2	–
COc1cc2c(cc1OC)S(C)(=O)=NC(N1CCNCC1)=N2.Cl.Cl (configuration not stated)	10	–	BP decrease (Rattus norvegicus [4]): 9.1%
COc1cc2c(cc1OC)S(C)(=O)=NC(N(C)C)=N2.Cl (configuration not stated)	0.125	24.8	–
COc1cc2c(cc1OC)S(C)(=O)=NC(N1CCC(n3c(O)nc4ccccc43)CC1)=N2.Cl (configuration not stated)	2.5	22.5	–
COc1cc2c(cc1OC)S(=O)(c1ccccc1)=NC(N1CCN(C(=O)c3ccco3)CC1)=N2.Cl (configuration not stated)	1.25	26.1	–
COc1cc2c(cc1OC)S(C)(=O)=NC(N1CCC(c3ccccc3)CC1)=N2.Cl (configuration not stated)	0.16	30.2	–
COc1cc2c(cc1OC)S(C)(=O)=NC(N1CCCN(C(=O)c3ccco3)CC1)=N2.Cl (configuration not stated)	1.25	–	BP decrease (Rattus norvegicus [5]): -1%
COc1cc2c(cc1OC)S(C)(=O)=NC(N1CCCCC1)=N2.Cl (configuration not stated)	1.25	–	BP decrease (Rattus norvegicus [4]): 17.1%
COc1cc2c(cc1OC)S(C)(=O)=NC(N1CCN(c3ccccc3)CC1)=N2.Cl.Cl (configuration not stated)	0.625	–	BP decrease (Rattus norvegicus [6]): 30.8%
COc1cc2c(cc1OC)S(C)(=O)=NC(NC(C)C)=N2.Cl (configuration not stated)	2.5	17.7	–
COc1cc2c(cc1OC)S(C)(=O)=NC(N1CCC(O)(c3ccccc3)CC1)=N2.Cl (configuration not stated)	–	21.4	–
COc1cc2c(cc1OC)S(C)(=O)=NC(N1CCN(Cc3ccccc3)CC1)=N2.Cl.Cl (configuration not stated)	2.5	32.9	–
COc1cc2c(cc1OC)S(C)(=O)=NC(N1CCC(C(O)c3ccccc3)CC1)=N2.Cl (configuration not stated)	0.008	–	BP decrease (Rattus norvegicus [7]): 40.9%
COc1cc2c(cc1OC)S(C)(=O)=NC(N1CCN(C)CC1)=N2.Cl.Cl (configuration not stated)	5	19.7	–
CS1(=O)=NC(N2CCN(C(=O)c3ccco3)CC2)=Nc2cc3c(cc21)OCO3.Cl (configuration not stated)	–	18.2	BP decrease (Oryctolagus cuniculus [8]): inactive
COc1cc2nc(N3CCN(C(=O)c4ccco4)CC3)nc(N)c2cc1OC.Cl [PRAZOSIN HYDROCHLORIDE]	–	–	MED (Oryctolagus cuniculus [2]): 0.025 mg/kg; BP decrease (Rattus norvegicus [9]): 14.7%
COc1cc2c(cc1OC)S(C)(=O)=NC(NCc1ccccc1)=N2.Cl (configuration not stated)	1.25	28.9	–
COc1cc2c(cc1OC)S(C)(=O)=NC(N1CCN(C(=O)c3ccccc3)CC1)=N2.Cl (configuration not stated)	0.312	25.5	–
COc1cc2c(cc1OC)S(C)(=O)=NC(N1CCN(C(=O)c3nnc(SC)o3)CC1)=N2.Cl (configuration not stated)	0.2	–	BP decrease (Rattus norvegicus [10]): 14%
COc1cc2c(cc1OC)S(C)(=O)=NC(N1CCC(C#N)(c3ccccc3)CC1)=N2.Cl (configuration not stated)	–	–	BP decrease (Rattus norvegicus [4]): 1.6%
COc1cc2c(cc1OC)S(C)(=O)=NC(N1CCN(C(=O)c3ccco3)CC1)=N2.Cl (configuration not stated)	–	–	BP decrease (Oryctolagus cuniculus [11]): 24.8 mmHg; BP decrease (Oryctolagus cuniculus [12]): 11.9 mmHg; BP decrease (Rattus norvegicus [9]): 28.8%
COc1cc2c(cc1OC)S(C)(=O)=NC(N1CCC(OC(C)=O)CC1)=N2.Cl (configuration not stated)	0.25	–	BP decrease (Rattus norvegicus [13]): 43%
COc1cc2c(cc1OC)S(C)(=O)=NC(N1CCC(O)CC1)=N2.Cl (configuration not stated)	0.625	–	BP decrease (Rattus norvegicus [14]): 56.9%
CCN(CC)C1=Nc2cc(OC)c(OC)cc2S(C)(=O)=N1.Cl (configuration not stated)	0.04	–	BP decrease (Rattus norvegicus [1]): 37.3%
CNC1=Nc2cc(OC)c(OC)cc2S(C)(=O)=N1.Cl (configuration not stated)	0.16	–	BP decrease (Rattus norvegicus [4]): 11.3%
